NR2E3 ag-1: activates human photoreceptor nuclear receptor NR2E3. inhibition of corepressor binding, % at 4.78 µM. GST-NR2E3/biotin-RetCOR TR-FRET, 1536-well. 0.12% of 320,000 active. AID 2300. Q9Y5X4;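 active = percent inhibition above the cutoff of mean plus 3 SD of all tested compounds, set per screening campaign, cut at about 20% in these data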;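 also: 0% = DMSO wells and 100% = biotin wells as full block of FRET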
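System: GST-tagged NR2E3 plus biotinylated RetCOR corepressor; Buffer or medium: pH 7.5 Tris-based buffer; Probe or stimulus: RetCOR corepressor, biotinylated, 7 nM; Doses: compound at 4.8 µM, single dose; Schedule: 5 h incubation at 4 °C; Technique: time-resolved FRET; Evaluation: percent inhibition of TR-FRET ratio; Replication: one well per compound, singlicate testing.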
CHT inh: inhibits the human high affinity choline transporter | Q9GZV3 | CHT-expressing cells, membrane potential dye, choline response; active compounds read low | B-score at 10 µM | 0.86% of 310,000 active | AID 488975;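 active = B-score over 3 SD under the library average, and starting fluorescence ratio not unusually high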;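 also: choline stimulus applied at its EC90 after an EC20 pre-addition; B-score computed on integrated fluorescence ratio after choline addition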
GalR3 antag: human GalR3 antagonism. inhibition, % at 3 µM. HEK293 GalR3-CNG cAMP membrane potential fluorescence; galR3 body fused to GalR1 C-terminus. 0.44% of 360,000 active. AID 651719. O60755;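 active = inhibition above the screen-wide average plus 3 SD, cut at about 13% in these data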;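 also: forskolin and galanin both at EC90 stimulate the cells; cAMP rise reported by CNG channel membrane potential dye signal; 0% = forskolin plus galanin with DMSO and 100% = forskolin alone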
Target sequence (O60755 1-299 limits assumed): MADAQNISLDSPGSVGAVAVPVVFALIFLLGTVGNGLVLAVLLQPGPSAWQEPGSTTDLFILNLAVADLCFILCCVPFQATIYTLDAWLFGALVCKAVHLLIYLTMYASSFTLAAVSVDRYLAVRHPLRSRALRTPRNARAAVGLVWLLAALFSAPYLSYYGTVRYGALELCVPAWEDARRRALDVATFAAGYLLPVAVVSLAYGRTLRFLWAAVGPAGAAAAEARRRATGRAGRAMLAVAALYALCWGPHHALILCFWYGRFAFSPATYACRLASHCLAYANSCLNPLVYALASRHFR
NR2E3 ag-2: human photoreceptor-specific nuclear receptor agonism | inhibition of corepressor binding, % at 3.98 µM | Q9Y5X4 | 0.35% of 360,000 active | CHO-S Gal4-NCOR/VP16-NR2E3 two-hybrid, luciferase;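 active = inhibition above the mean of all tested compounds plus 3 SD, cut at about 70% in these data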;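 also: 0% = DMSO with NR2E3 transfected cells and 100% = cells lacking NR2E3 construct; higher means lower luciferase signal from less NR2E3 corepressor binding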
CHT allo act: human CHT allosteric activation; Q9GZV3; CHT-expressing cells, membrane potential dye, choline EC20; active compounds read high; LV-AA mutant CHT in HEK293 cells; B-score at 10 µM; 0.49% of 310,000 active; AID 488977;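 active = initial fluorescence not abnormally high and integrated response B-score, plate-corrected, over 3 SD above library mean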
NR2F2 inh: blocks human COUP-TFII nuclear receptor | inhibition, % at 8.6 µM | P24468 | 0.7% of 370,000 active | HEK293T NGFI-A luciferase reporter, luminescence | AID 686940;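 active = inhibition above a per-plate cutoff, mean inhibition of test wells between control levels plus 3 SD, cut at about 38% in these data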;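 also: cells cotransfected with COUP-TFII expression vector driving the NGFI-A reporter; 0% = median of COUP-TF2 test wells and 100% = reporter-only cells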
Target sequence (P24468 whole entry, looked up): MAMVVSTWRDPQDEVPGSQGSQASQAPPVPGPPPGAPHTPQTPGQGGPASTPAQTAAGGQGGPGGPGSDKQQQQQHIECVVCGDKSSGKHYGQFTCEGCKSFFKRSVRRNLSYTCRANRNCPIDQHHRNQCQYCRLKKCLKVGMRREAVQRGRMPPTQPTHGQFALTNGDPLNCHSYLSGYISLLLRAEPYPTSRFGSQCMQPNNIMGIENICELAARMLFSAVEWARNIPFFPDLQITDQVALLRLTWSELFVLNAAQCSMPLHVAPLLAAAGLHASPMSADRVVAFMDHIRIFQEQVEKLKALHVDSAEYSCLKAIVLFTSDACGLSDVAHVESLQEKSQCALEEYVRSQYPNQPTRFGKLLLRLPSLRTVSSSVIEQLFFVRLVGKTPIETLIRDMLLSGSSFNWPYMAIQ
NR2E3 ag confirm: NR2E3 (human) agonism, confirmation | 39% of 360 active | AID 2379 | activation (reported as inhibition), % at 3.98 µM | shares compounds with NR2E3 ag-1 | cell-free NR2E3 corepressor release, TR-FRET, 5 h; in the data active = activation above about 20%
PPARg-NCOR2 ag: PPARg-NCOR2 interaction agonism, NR2E3 counter-screen | inhibition, % at 3.98 µM | 45% of 360 active | TR-FRET PPARg-NCOR2 coregulator interaction, biochemical | shares compounds with NR2E3 ag-1; in the data active = inhibition above about 20%;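 also: 0% = DMSO vehicle and 100% = wells without protein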
* hit, by the source's call; i = inactive; . = not tested or not shown. Only some compounds are listed: those with a hit (about 2.3% of all), similar ones and a draw of the others.

SMILES	NR2E3 ag-1	CHT inh	GalR3 antag	NR2E3 ag-2	CHT allo act	NR2F2 inh	NR2E3 ag confirm	PPARg-NCOR2 ag
COC(=O)c1cc2ccsc2n1CC(=O)Nc1cc(C)cc(C)c1	36.5*	i	-2.7	-11.1	i	6.1	19.1	19.9*
CCc1cc2c(=O)n(-c3ccccc3)c(=S)[nH]c2s1	23.0*	i	-3.1	-4.6	i	-10.2	1.2	-2.0
O=C(C1=C(O)C(=O)N(CC2CCCO2)C1c1ccccc1F)c1ccco1 (stereo not given)	35.9*	i	-7.9	-15.5	i	-5.4	13.1	12.2
CCOc1ccc(-n2c(SCc3cccc4ccccc34)nnc2-c2ccc(C)cc2)cc1	.	.	.	.	.	34.6	.	.
COc1ccc(/C=C2\CCc3ccccc3C2=O)cc1O	4.2	i	-2.0	-33.3	i	-75.5	.	.
CCNC(=S)NNC(=O)CSc1nc2ccccc2c(=O)n1-c1ccc(Cl)cc1	.	.	.	.	.	6.5	.	.
COc1ccccc1C1C(C(=O)c2cc3ccccc3o2)=C(O)C(=O)N1c1cc(C)on1 (stereo not given)	22.0*	i	1.8	-5.3	i	-1.6	19.8*	19.0
C[C@H]1c2cccc(O)c2C(O)=C2C(=O)C3(O)C(O)=C(C(N)=O)C(=O)[C@@H](N(C)C)[C@@H]3[C@@H](O)[C@@H]21 (stereo not given in full)	-2.4	i	.	-8.6	i	8.8	.	.
Cc1nn(C)cc1NC(=O)C[C@H]1CC[C@H]2[C@@H](COc3ccc(NC(=O)Nc4ccccc4)cc3C(=O)N2C)O1	.	.	.	.	.	-2.9	.	.
CCCn1c2c(c(O)c(C(=O)NC)c1=O)CCCC2	3.2	i	-1.5	4.1	i	-9.7	.	.
C=CCNC(=O)CSc1nc2sccc2c(=O)n1-c1ccccc1	23.1*	i	-1.6	9.4	i	-12.8	-4.7	-6.1
Cn1c(N)c(C(=O)CSc2nc(C3CC3)n(-c3ccccc3)n2)c(=O)[nH]c1=O	23.6*	.	-1.1	0.7	.	-5.3	-15.5	-3.4
O=C(c1ccco1)N1CCC(Oc2cccnc2)CC1	.	.	.	.	.	15.4	.	.
C=CCn1c(SCC(=O)NC(=O)NCc2ccco2)nc2sc(C)c(C)c2c1=O	21.7*	i	-2.3	-7.0	i	0.7	-2.2	8.3
Cc1cc(-n2c(SCC(=O)NCCC3=CCCCC3)nc3n[nH]c(C)c3c2=N)ccc1Cl	59.4*	i	-8.9	19.2	i	-19.5	10.2	2.9
O=S(=O)(NCc1cccs1)c1cccc(S(=O)(=O)N2CCCCC2)c1	34.4*	i	-2.4	-11.1	i	0.0	-6.2	-6.4
Cc1cccc(NC(=O)C2CCCN2S(=O)(=O)c2cccc3cccnc23)c1C (stereo not given)	.	.	.	.	.	6.5	.	.
Cc1ccc(NC(=O)CSc2nnc(-c3cccnc3)n2Cc2ccco2)cc1C	.	.	.	.	.	-12.2	.	.
O=C(CSc1ncnc2c1oc1ccccc12)c1cccs1	30.7*	i	2.9	-63.6	i	-5.6	24.6*	25.0*
COC(=O)CCCCC1SCC2NC(=O)NC21O (stereo not given)	76.4*	i	-7.0	-22.2	i	-19.8	79.6*	80.3*
Cc1cc(C(=O)O)ccc1-n1c(C)ccc1C	21.4*	i	.	.	i	.	22.8*	-3.8
C=C1c2cccc(O)c2C(O)=C2C(=O)[C@]3(O)C(O)=C(C(N)=O)C(=O)[C@@H](N(C)C)[C@@H]3[C@@H](O)[C@H]12	31.4*	i	-6.7	-22.3	i	10.7	1.4	0.9
Cc1ccc(NS(=O)(=O)c2ccc3c(c2)NC(=O)CCS3)cc1F	0.3	i	-6.7	-29.3	i	-8.7	.	.
CCc1cc2cc(C(=O)Nc3ccc(F)cc3)sc2s1	29.6*	i	-4.4	-5.6	i	-32.1	3.9	-12.6
O=C1C=C(N2CCOCC2)c2ccccc2C1=O	33.2*	i	-11.1	17.1	i	10.4	37.8*	64.6*
SMILES	NR2E3 ag-1	CHT inh	GalR3 antag	NR2E3 ag-2	CHT allo act	NR2F2 inh	NR2E3 ag confirm	PPARg-NCOR2 ag
C=CCNc1nc(N2CCCC2)nc2ccccc12	-3.0	i	-8.3	-7.6	i	-1.5	.	.
CC[C@H](CCCCCCCn1ccc2ccccc21)CCC(=O)N(c1ccccc1)c1ccccc1	.	.	.	.	.	-18.9	.	.
CCCCc1ccc(C2C(C#N)=C(N)SC(N)=C2C#N)s1	41.7*	i	.	.	i	.	-1.1	-1.8
O=[N+]([O-])c1ccc(NCCCN2CCC(C(O)(c3ccccc3)c3ccccc3)CC2)cc1	.	.	.	.	.	-31.0	.	.
Cc1ccc(NS(=O)(=O)c2ccc(C(=O)N3CCOCC3)cc2)cc1	-1.9	i	-2.3	15.5	i	0.4	.	.
CCOC(=O)c1sc(NC(=O)c2ccco2)nc1-c1ccccc1	20.1*	i	-4.0	5.9	i	7.4	9.5	24.9*
O=C(CCS(=O)(=O)c1ccccc1)Nc1ccc(F)cc1F	.	.	.	.	.	-3.5	.	.
COc1ccc(-n2c(SCC(=O)Nc3ccc(S(=O)(=O)Nc4nccs4)cc3)nnc2-c2ccccc2)cc1	.	.	.	.	.	-7.7	.	.
c1ccc(CCNc2ncnc3c2nnn3Cc2ccccc2)cc1	22.2*	i	-5.1	-18.2	i	2.7	-10.8	-4.8
CCC[C@H]1[C@@H](OC(=O)Oc2ccc([N+](=O)[O-])cc2)CC[C@@]23CCCN2C(=O)CCC[C@@H]13	.	.	.	.	.	-11.1	.	.
CCOC(=O)Cn1cc(CN2C(C(=O)OC)CN(CCO)CCS2(=O)=O)nn1 (stereo not given)	.	.	.	.	.	-12.8	.	.
O=C(OCc1ccc(Br)cc1)c1cc([N+](=O)[O-])ccc1N1CCOCC1	.	.	-5.5	-36.9	.	-22.3	.	.
O=C(C1=C(O)C(=O)N(Cc2ccco2)C1c1ccccc1)c1cccs1 (stereo not given)	20.2*	i	-4.3	-6.7	i	8.0	2.4	8.3
O=S(=O)(NCCN1CCOCC1)c1ccc2ccccc2c1	.	.	-0.8	26.3	.	-6.4	.	.
Oc1ccccc1C=Nn1c(-c2ccccc2F)n[nH]c1=S	.	.	.	.	.	11.2	.	.
